In brackets after ≈: the same amount, converted by molar mass.
Key:
Assay type in all cases: functional
Pythium aphanidermatum [1] = assay: Antifungal activity against Pythium aphanidermatum assessed as growth inhibition at 7.25 ug/ml by poisoned food technique
Summary of the method: (§1)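 Poisoned-food assay on potato dextrose agar: test material is dissolved and diluted in acetone and mixed into the medium before pouring, with an acetone-only control. A 5 mm mycelial disk is cut from the growing edge of a 2-week-old colony and placed inoculum-down at the plate centre. Plates are incubated at 28 °C until control growth is nearly complete. Colony diameter is measured, and % inhibition = (C−T)/C×100. Four replicates give the mean.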

Pythium aphanidermatum [2] = assay: Antifungal activity against Pythium aphanidermatum assessed as growth inhibition at 15.50 ug/ml by poisoned food technique; summary of the method: as §1
Pythium aphanidermatum [3] = assay: Antifungal activity against Pythium aphanidermatum assessed as growth inhibition at 31 ug/ml by poisoned food technique; summary of the method: as §1
Fusarium udum [4] = assay: Antifungal activity against Fusarium udum assessed as growth inhibition at 7.25 ug/ml by poisoned food technique; summary of the method: as §1
Fusarium udum [5] = assay: Antifungal activity against Fusarium udum assessed as growth inhibition at 15.50 ug/ml by poisoned food technique; summary of the method: as §1
Fusarium udum [6] = assay: Antifungal activity against Fusarium udum assessed as growth inhibition at 31 ug/ml by poisoned food technique; summary of the method: as §1
Macrophomina phaseolina [7] = assay: Antifungal activity against Rhizoctonia bataticola assessed as growth inhibition at 7.25 ug/ml by poisoned food technique; summary of the method: as §1
Macrophomina phaseolina [8] = assay: Antifungal activity against Rhizoctonia bataticola assessed as growth inhibition at 15.50 ug/ml by poisoned food technique; summary of the method: as §1
Macrophomina phaseolina [9] = assay: Antifungal activity against Rhizoctonia bataticola assessed as growth inhibition at 31 ug/ml by poisoned food technique; summary of the method: as §1
Rhizoctonia solani [10] = assay: Antifungal activity against Rhizoctonia solani assessed as growth inhibition at 7.25 ug/ml by poisoned food technique; summary of the method: as §1
Rhizoctonia solani [11] = assay: Antifungal activity against Rhizoctonia solani assessed as growth inhibition at 15.50 ug/ml by poisoned food technique; summary of the method: as §1
Rhizoctonia solani [12] = assay: Antifungal activity against Rhizoctonia solani assessed as growth inhibition at 31 ug/ml by poisoned food technique; summary of the method: as §1
Athelia rolfsii [13] = assay: Antifungal activity against Athelia rolfsii assessed as growth inhibition at 7.25 ug/ml by poisoned food technique; conditions: Agroathelia rolfsii; summary of the method: as §1
Athelia rolfsii [14] = assay: Antifungal activity against Athelia rolfsii assessed as growth inhibition at 15.50 ug/ml by poisoned food technique; conditions: Agroathelia rolfsii; summary of the method: as §1
Athelia rolfsii [15] = assay: Antifungal activity against Athelia rolfsii assessed as growth inhibition at 31 ug/ml by poisoned food technique; conditions: Agroathelia rolfsii; summary of the method: as §1
[16] = test system: Globisporangium debaryanum; assay: Antifungal activity against Pythium debaryanum assessed as growth inhibition by poisoned food technique; conditions: read-out: ED50 (the source's name)
Summary of the method: (§2)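 ED50 from poisoned-food growth inhibition on PDA at 250, 125 and 62.5 μg/mL in medium, with an acetone control. Plates were inoculated with a 5 mm mycelial disc, incubated at 28 °C, and colony diameter was measured in quadruplicate. Percent inhibition was corrected by Abbott's formula, using a correction factor from the 9 cm dish diameter, and ED50 (μg/mL) was derived by probit analysis.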

Pythium aphanidermatum [17] = assay: Antifungal activity against Pythium aphanidermatum assessed as growth inhibition by poisoned food technique; conditions: read-out: ED50 (the source's name); summary of the method: as §2
Fusarium udum [18] = assay: Antifungal activity against Fusarium udum assessed as growth inhibition by poisoned food technique; conditions: read-out: ED50 (the source's name); summary of the method: as §2
Macrophomina phaseolina [19] = assay: Antifungal activity against Rhizoctonia bataticola assessed as growth inhibition by poisoned food technique; conditions: read-out: ED50 (the source's name); summary of the method: as §2
Rhizoctonia solani [20] = assay: Antifungal activity against Rhizoctonia solani assessed as growth inhibition by poisoned food technique; conditions: read-out: ED50 (the source's name); summary of the method: as §2
Athelia rolfsii [21] = assay: Antifungal activity against Athelia rolfsii assessed as growth inhibition by poisoned food technique; conditions: Agroathelia rolfsii; read-out: ED50 (the source's name); summary of the method: as §2
[22] = test system: Globisporangium debaryanum; assay: Antifungal activity against Pythium debaryanum assessed as growth inhibition at 7.25 ug/ml by poisoned food technique; summary of the method: as §1
[23] = test system: Globisporangium debaryanum; assay: Antifungal activity against Pythium debaryanum assessed as growth inhibition at 15.50 ug/ml by poisoned food technique; summary of the method: as §1
[24] = test system: Globisporangium debaryanum; assay: Antifungal activity against Pythium debaryanum assessed as growth inhibition at 31 ug/ml by poisoned food technique; summary of the method: as §1
[25] = test system: Globisporangium debaryanum; assay: Antifungal activity against Pythium debaryanum assessed as growth inhibition at 62.5 ug/ml by poisoned food technique
Summary of the method: (§3)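 Poisoned-food assay on PDA. Test material was diluted in acetone and mixed into molten medium at final 250, 125 or 62.5 μg/mL, with 1 mL acetone as control. Plates received a 5 mm mycelial disc from the front of a 2-week-old colony and were incubated at 28 °C until control growth was nearly complete. Colony diameter was measured, giving %I = (C−T)/C×100. Mean ± SD of four replicates.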

[26] = test system: Globisporangium debaryanum; assay: Antifungal activity against Pythium debaryanum assessed as growth inhibition at 125 ug/ml by poisoned food technique; summary of the method: as §3
[27] = test system: Globisporangium debaryanum; assay: Antifungal activity against Pythium debaryanum assessed as growth inhibition at 250 ug/ml by poisoned food technique; summary of the method: as §3
Pythium aphanidermatum [28] = assay: Antifungal activity against Pythium aphanidermatum assessed as growth inhibition at 62.5 ug/ml by poisoned food technique; summary of the method: as §3
Pythium aphanidermatum [29] = assay: Antifungal activity against Pythium aphanidermatum assessed as growth inhibition at 125 ug/ml by poisoned food technique; summary of the method: as §3
Pythium aphanidermatum [30] = assay: Antifungal activity against Pythium aphanidermatum assessed as growth inhibition at 250 ug/ml by poisoned food technique; summary of the method: as §3
Fusarium udum [31] = assay: Antifungal activity against Fusarium udum assessed as growth inhibition at 62.5 ug/ml by poisoned food technique; summary of the method: as §3
Fusarium udum [32] = assay: Antifungal activity against Fusarium udum assessed as growth inhibition at 125 ug/ml by poisoned food technique; summary of the method: as §3
Fusarium udum [33] = assay: Antifungal activity against Fusarium udum assessed as growth inhibition at 250 ug/ml by poisoned food technique; summary of the method: as §3
Macrophomina phaseolina [34] = assay: Antifungal activity against Rhizoctonia bataticola assessed as growth inhibition at 62.5 ug/ml by poisoned food technique; summary of the method: as §3
Macrophomina phaseolina [35] = assay: Antifungal activity against Rhizoctonia bataticola assessed as growth inhibition at 125 ug/ml by poisoned food technique; summary of the method: as §3
Macrophomina phaseolina [36] = assay: Antifungal activity against Rhizoctonia bataticola assessed as growth inhibition at 250 ug/ml by poisoned food technique; summary of the method: as §3
Rhizoctonia solani [37] = assay: Antifungal activity against Rhizoctonia solani assessed as growth inhibition at 62.5 ug/ml by poisoned food technique; summary of the method: as §3
Rhizoctonia solani [38] = assay: Antifungal activity against Rhizoctonia solani assessed as growth inhibition at 125 ug/ml by poisoned food technique; summary of the method: as §3
Rhizoctonia solani [39] = assay: Antifungal activity against Rhizoctonia solani assessed as growth inhibition at 250 ug/ml by poisoned food technique; summary of the method: as §3
Athelia rolfsii [40] = assay: Antifungal activity against Athelia rolfsii assessed as growth inhibition at 62.5 ug/ml by poisoned food technique; conditions: Agroathelia rolfsii; summary of the method: as §3
Athelia rolfsii [41] = assay: Antifungal activity against Athelia rolfsii assessed as growth inhibition at 125 ug/ml by poisoned food technique; conditions: Agroathelia rolfsii; summary of the method: as §3
Athelia rolfsii [42] = assay: Antifungal activity against Athelia rolfsii assessed as growth inhibition at 250 ug/ml by poisoned food technique; conditions: Agroathelia rolfsii; summary of the method: as §3

In the case of `CCCCC(O)(Cn1cncn1)c1ccc(Cl)cc1Cl` (stereo not drawn) [HEXACONAZOLE], the inhibition at 7.25 µg/mL (Pythium aphanidermatum [1]) is reported as 14.1%, the inhibition at 15.5 µg/mL (Pythium aphanidermatum [2]) is reported as 32.7% and the inhibition at 31 µg/mL (Pythium aphanidermatum [3]) is reported as 65.3%. It also gave an inhibition at 7.25 µg/mL (Fusarium udum [4]) of 18.6%, an inhibition at 15.5 µg/mL (Fusarium udum [5]) of 23.7% and an inhibition at 31 µg/mL (Fusarium udum [6]) of 70%. It also gave an inhibition at 7.25 µg/mL (Macrophomina phaseolina [7]) of 60.1%, an inhibition at 15.5 µg/mL (Macrophomina phaseolina [8]) of 73.2% and an inhibition at 31 µg/mL (Macrophomina phaseolina [9]) of 87%. For the same molecule, the inhibition at 7.25 µg/mL (Rhizoctonia solani [10]) was 20.6%, the inhibition at 15.5 µg/mL (Rhizoctonia solani [11]) was 38.2% and the inhibition at 31 µg/mL (Rhizoctonia solani [12]) was 72.6%. It also gave an inhibition at 7.25 µg/mL (Athelia rolfsii [13]) of 28.2%, an inhibition at 15.5 µg/mL (Athelia rolfsii [14]) of 45.3% and an inhibition at 31 µg/mL (Athelia rolfsii [15]) of 90.7%. The EC50 [16] was 25.9 µg/mL (≈ 82.5 µM), the EC50 (Pythium aphanidermatum [17]) was 22.1 µg/mL (≈ 70.2 µM) and the EC50 (Fusarium udum [18]) was 22 µg/mL (≈ 70 µM). It also gave an EC50 (Macrophomina phaseolina [19]) of 4.4 µg/mL (≈ 14 µM), an EC50 (Rhizoctonia solani [20]) of 18.3 µg/mL (≈ 58.2 µM) and an EC50 (Athelia rolfsii [21]) of 13.4 µg/mL (≈ 42.7 µM). The inhibition at 7.25 µg/mL [22] was 11.1%, the inhibition at 15.5 µg/mL [23] was 26.3% and the inhibition at 31 µg/mL [24] was 59.2%.

Work on `Cc1cc(O)c(C=O)c2c1C(=O)Oc1c(CO)c(O)c3c(c1O2)C(O)OC3=O` (stereo not drawn) [SLAZINIC ACID] yielded an EC50 [16] of 151 µg/mL (≈ 388 µM), an inhibition at 62.5 µg/mL [25] of 11.9% and an inhibition at 125 µg/mL [26] of 28.1%. It also gave an inhibition at 250 µg/mL [27] of 43.5%, an EC50 (Pythium aphanidermatum [17]) of 121 µg/mL (≈ 312 µM) and an inhibition at 62.5 µg/mL (Pythium aphanidermatum [28]) of 11.1%. It also gave an inhibition at 125 µg/mL (Pythium aphanidermatum [29]) of 25.5%, an inhibition at 250 µg/mL (Pythium aphanidermatum [30]) of 61% and an EC50 (Fusarium udum [18]) of 88.2 µg/mL (≈ 227 µM). The inhibition at 62.5 µg/mL (Fusarium udum [31]) was 31%, the inhibition at 125 µg/mL (Fusarium udum [32]) was 50.1% and the inhibition at 250 µg/mL (Fusarium udum [33]) was 67%. For the same molecule, the EC50 (Macrophomina phaseolina [19]) was 161 µg/mL (≈ 416 µM), the inhibition at 62.5 µg/mL (Macrophomina phaseolina [34]) was 9% and the inhibition at 125 µg/mL (Macrophomina phaseolina [35]) was 26.8%. The inhibition at 250 µg/mL (Macrophomina phaseolina [36]) was 41.2%, the EC50 (Rhizoctonia solani [20]) was 179 µg/mL (≈ 462 µM) and the inhibition at 62.5 µg/mL (Rhizoctonia solani [37]) was 22.1%. For the same molecule, the inhibition at 125 µg/mL (Rhizoctonia solani [38]) was 30.2%, the inhibition at 250 µg/mL (Rhizoctonia solani [39]) was 45.2% and the EC50 (Athelia rolfsii [21]) was 164 µg/mL (≈ 423 µM). The inhibition at 62.5 µg/mL (Athelia rolfsii [40]) was 5.93%, the inhibition at 125 µg/mL (Athelia rolfsii [41]) was 21% and the inhibition at 250 µg/mL (Athelia rolfsii [42]) was 38.2%.

Source: ChEMBL document CHEMBL3046428, “Isolation, characterization and antifungal activity of major constituents of the Himalayan lichen Parmelia reticulata Tayl” (2011)
